From ChEMBL document CHEMBL1135743 (J Med Chem, 2002)

Assays:
Adenosine receptor A1 = target: T1, Adenosine receptor A1 (Homo sapiens, UniProt P30542); experiment: Displacement of [3H]DPCPX from CHO cell membrane expressing human Adenosine A1 receptor; type: cell membranes
T1 sequence (P30542 whole entry): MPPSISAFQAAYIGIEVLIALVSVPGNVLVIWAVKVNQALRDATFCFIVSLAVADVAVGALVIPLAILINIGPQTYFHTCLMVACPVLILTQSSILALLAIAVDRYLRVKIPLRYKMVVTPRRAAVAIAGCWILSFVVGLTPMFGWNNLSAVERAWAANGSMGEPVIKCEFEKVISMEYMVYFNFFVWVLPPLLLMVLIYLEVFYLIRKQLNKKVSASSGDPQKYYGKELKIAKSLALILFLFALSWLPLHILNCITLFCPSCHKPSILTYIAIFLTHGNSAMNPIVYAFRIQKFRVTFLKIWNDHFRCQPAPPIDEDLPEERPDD

Adenosine receptor A2a [1] = target: T2, Adenosine receptor A2a (Homo sapiens, UniProt P29274); experiment: Displacement of [3H]ZM-241,385 from CHO cell membrane expressing human Adenosine A2A receptor; type: cell membranes
T2 sequence (P29274 whole entry): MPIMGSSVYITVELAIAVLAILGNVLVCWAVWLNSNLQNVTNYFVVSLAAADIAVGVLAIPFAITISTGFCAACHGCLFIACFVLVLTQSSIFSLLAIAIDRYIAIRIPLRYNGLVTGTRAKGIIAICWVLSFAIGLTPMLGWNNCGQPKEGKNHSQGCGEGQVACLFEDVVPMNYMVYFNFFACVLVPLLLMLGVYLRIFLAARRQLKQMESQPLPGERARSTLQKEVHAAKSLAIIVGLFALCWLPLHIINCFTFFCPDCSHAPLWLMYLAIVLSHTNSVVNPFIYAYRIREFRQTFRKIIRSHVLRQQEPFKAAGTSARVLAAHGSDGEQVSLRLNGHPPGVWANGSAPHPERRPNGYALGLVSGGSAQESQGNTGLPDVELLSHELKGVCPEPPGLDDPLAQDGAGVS
Procedure, shortened: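 Membranes from CHO cells expressing human A2A, with adenosine deaminase 2 IU/mL added. Incubation used 2.0 nM (final) [3H]ZM241385 in 50 mM Tris/HCl pH 7.4 for 2 h at 25 °C. Nonspecific binding was set with 100 µM CPA. GF/B filtration, four ice-cold washes, scintillation counting. Ligands were dissolved in DMSO stocks.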

Adenosine receptor A3 = target: T3, Adenosine receptor A3 (Homo sapiens, UniProt P0DMS8); experiment: Ability to displace [125I]- AB-MECA from HEK 293 cell membrane expressing the human Adenosine A3 receptor; type: cell membranes, HEK293
T3 sequence (P0DMS8 whole entry): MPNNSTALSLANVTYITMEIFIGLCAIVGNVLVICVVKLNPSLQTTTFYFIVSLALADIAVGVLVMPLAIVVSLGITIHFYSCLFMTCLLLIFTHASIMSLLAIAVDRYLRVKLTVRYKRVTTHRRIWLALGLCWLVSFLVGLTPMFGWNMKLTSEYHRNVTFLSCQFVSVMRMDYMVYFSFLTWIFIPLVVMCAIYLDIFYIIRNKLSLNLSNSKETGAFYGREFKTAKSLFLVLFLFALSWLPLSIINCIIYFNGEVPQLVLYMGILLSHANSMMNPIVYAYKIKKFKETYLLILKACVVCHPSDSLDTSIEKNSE

Adenosine receptor A2a [2] = target: T2, Adenosine receptor A2a; experiment: Ability to displace [3H]- ZM-241385 from CHO cell membrane expressing the human Adenosine A2A receptor at a concentration of 10 uM; type: cell membranes
[3] = target: T4, Adenosine receptor A1 (Homo sapiens) (UniProt P30542); experiment: Ability to displace [3H]- DPCPX from CHO cell membrane expressing the human Adenosine A1 receptor at a concentration of 10 uM; type: cell membranes
T4 sequence (whole entry): T1 sequence (P30542 whole entry)

Adenosine receptor A2a [4] = target: T2, Adenosine receptor A2a; experiment: Displace [3H]ZM-241385 from CHO cell membrane expressing human Adenosine A2A receptor at 10 uM; type: cell membranes
[5] = target: T4, Adenosine receptor A1 (Homo sapiens); experiment: Displacement of [3H]DPCPX from CHO cell membrane expressing human Adenosine A1 receptor at 10 uM; type: cell membranes
[6] = target: T4, Adenosine receptor A1 (Homo sapiens); experiment: Displacement of [3H]- DPCPX from CHO cell membrane expressing human Adenosine A1 receptor; type: cell membranes
Procedure, shortened: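 Membranes from CHO cells stably expressing human A1, resuspended in 50 mM Tris/HCl pH 7.4 with adenosine deaminase 2 IU/mL. Incubated with 1.6 nM (final) [3H]DPCPX in 50 mM Tris/HCl pH 7.4 for 1 h at 25 °C. Nonspecific binding was set with 10 µM CPA. Filtration over GF/B, three ice-cold washes, then liquid scintillation counting. Ligand stocks were in DMSO.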

[7] = target: T5, Adenosine receptor A3 (Homo sapiens) (UniProt P0DMS8); experiment: Displacement of [125I]AB-MECA from HEK293 cell membrane expressing human Adenosine A3 receptor at 10 uM; type: cell membranes
T5 sequence (whole entry): T3 sequence (P0DMS8 whole entry)

SMILES | Ki (Adenosine receptor A1) [nM] | Ki (Adenosine receptor A2a [1]) [nM] | Ki (Adenosine receptor A3) [nM] | Displacement (Adenosine receptor A2a [2]) [%] | Displacement [3] [%] | also measured
C=CCn1c(=O)c2c(nc3ccccn32)n(Cc2ccccc2)c1=O | 42 | 161 | 5 |  |  | 
COc1ccn2c(c1)nc1c2c(=O)[nH]c(=O)n1Cc1ccccc1 |  |  | 210 | 10 | 49 | 
CC(C)(C)c1ccn2c(c1)nc1c2c(=O)[nH]c(=O)n1Cc1ccccc1 |  |  | 555 | 23 | 53 | 
COC(=O)/C=C/Cn1c(=O)c2c(nc3ccccn32)n(Cc2ccccc2)c1=O |  |  | 1130 |  |  | Displacement (Adenosine receptor A2a [4]): 12%; Displacement [5]: 1%
C#CCn1c(=O)c2c(nc3ccccn32)n(Cc2ccccc2)c1=O | 124 | 96 | 14 |  |  | 
O=c1c2c(nc3ccccn32)n(Cc2ccccc2)c(=O)n1CC1CCCCC1 |  |  | 114 | 22 |  | Displacement [6]: 21%
CC(C)Cn1c(=O)c2c(nc3ccccn32)n(Cc2ccccc2)c1=O | 28 |  | 6.3 | 40 |  | 
COc1ccc(Cn2c(=O)c3c(nc4ccccn43)n(Cc3ccccc3)c2=O)cc1 |  |  | 213 | 16 | 25 | 
CCCn1c(=O)c2c(nc3ccccn32)n(C)c1=O | 2100 |  | 3020 |  |  | Displacement (Adenosine receptor A2a [4]): 49%
CCCn1c(=O)c2c(nc3cc(-c4ccccc4)ccn32)n(Cc2ccccc2)c1=O |  |  |  | 8 | 25 | 
CCCn1c(=O)c2c(nc3ccccn32)n(Cc2ccccc2)c1=O |  | 119 |  |  |  | 
CCCn1c(=O)c2c(nc3ccccn32)n(Cc2ccc(OC)cc2)c1=O | 83 |  | 8.3 | 40 |  | 
CCn1c(=O)c2c(nc3ccccn32)n(Cc2ccccc2)c1=O | 325 | 584 | 36 |  |  | 
CCCn1c(=O)c2c(nc3cc(OC)ccn32)n(Cc2ccccc2)c1=O | 179 |  | 10 | 44 |  | 
O=c1[nH]c(=O)n(Cc2ccccc2)c2nc3ccccn3c12 |  |  | 370 | 32 | 47 | 
O=c1[nH]c(=O)n(Cc2ccccc2)c2nc3cc(-c4ccccc4)ccn3c12 |  |  | 200 | 0 | 11 | 
NCCCn1c(=O)c2c(nc3ccccn32)n(Cc2ccccc2)c1=O |  |  |  | 11 | 7 | Displacement [7]: 6%
O=c1c2c(nc3ccccn32)n(Cc2ccccc2)c(=O)n1CC1CC1 |  | 242 | 4.2 |  | 40.9 | 
CCCn1c(=O)c2c(nc3cc(C(C)(C)C)ccn32)n(Cc2ccccc2)c1=O | 1460 | 385 | 950 |  |  | 
CCCn1c(=O)c2c(nc3ccccn32)n(Cc2cccc(C)c2)c1=O |  |  | 68 | 35 | 44 | 
O=c1c2c(nc3ccccn32)n(Cc2ccccc2)c(=O)n1Cc1ccccc1 |  | 25800 | 77 |  | 20 | 
